The list is not random: actives were taken first. Their share in the collection is about 3.8%.
KCNQ1 inh = human KCNQ1 channel inhibition | CHO-K1 KCNQ1, FluxOR thallium flux fluorescence; stronger effect = higher value | AID 2642 | B-score at 10 µM | P51787 | 310,000 compounds, 1.3% hits;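 active = compounds whose thallium flux B-score, printed positive for inhibition, exceeds three library SD while starting fluorescence stays within three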;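 note: channel opened by potassium depolarization with thallium stimulus after 20 min compound exposure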
KCNQ1 act = human KCNQ1 channel potentiation or activation; P51787; CHO-K1 KCNQ1, thallium flux FluxOR fluorescence; stronger effect = higher value; B-score at 10 µM; 310,000 compounds, 0.35% hits;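 active = fluorescence ratio B-score, a plate-corrected score, at least three library SD, with initial intensity B-score within 5 SD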
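Medium – assay buffer, equal DMSO in all wells · Material – CHO-K1 cell line with stable KCNQ1 potassium channel expression · Signal – kinetic FluxOR thallium fluorescence, 10-s 1-Hz baseline, 110-s post-stimulus read · Compound – single concentration per compound, DMSO matched to controls · Schedule – 37 °C overnight plating, 90-min dark dye load, 20-min compound pretreatment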
Kir21 inh = blocks the mouse Kir2.1 inward-rectifier potassium channel; AID 1672; P35561; HEK293-Kir2.1, FluxOR thallium flux fluorescence; stronger effect = lower value; 310,000 compounds, 0.85% hits; B-score at 10 µM;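 active = fluorescence ratio B-score at or below minus 3 SD of library scores, with starting-brightness B-score within 2 SD, cut at about -4.2 in these data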;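 note: channel flux triggered by added potassium and thallium sulfate stimulus; B-score of peak minus minimum fluorescence over baseline after thallium stimulus; more negative B-score means stronger Kir2.1 block with less thallium influx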
KCNK3 inh = human KCNK3 channel inhibition, primary screen | O14649 | CHO-KCNK3 thallium flux, FluxOR fluorescence; stronger effect = lower value | B-score at 10 µM | 340,000 compounds, 0.84% hits | AID 602410;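 active = B-score under library mean minus 4 SD, starting fluorescence ratio at most library mean plus 5 SD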;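 note: more negative B-score means stronger inhibition of thallium flux through KCNK3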
hERG protect = shields human hERG channel from block by proarrhythmic agents; Q12809; CHO-hERG, FluxOR thallium flux, dofetilide IC70 present; activation (rescue from dofetilide block), less the hit threshold, % at 10 µM; 310,000 compounds, 0.51% hits; AID 1511;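 active = activation above the mean of controls blocked by dofetilide plus 5 SD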;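 note: thallium influx through hERG after potassium depolarization seen as dye fluorescence rise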
KCNK9 block = blocks the human KCNK9 two-pore domain potassium channel | Q9NPC2 | HEK293 KCNK9, FluxOR thallium flux fluorescence; stronger effect = lower value | B-score at 10 µM | 310,000 compounds, 1.2% hits;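 active = ratio B-score over 3 SD below the library mean, with starting fluorescence within 5 SD of its mean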;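 note: negative B-score means less thallium flux so channel inhibition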
Numbers without * were called inactive; i = inactive; · = no result shown.

SMILES	KCNQ1 inh	KCNQ1 act	Kir21 inh	KCNK3 inh	hERG protect	KCNK9 block
CN(c1ccc(C(=O)Nc2cccc(O)c2)cc1)S(=O)(=O)c1ccccc1	i	i	-4.8*	i	-23	i
CC(NC(=O)C(=O)c1cn(CC(=O)N2CCOCC2)c2ccccc12)c1ccccc1 (configuration not stated)	i	i	-0.15	i	-7	i
CCOC(=O)c1cc(CC)sc1NC(=O)Cc1ccsc1	i	i	-0.03	-9*	-7	i
CCCSc1nc(N)nc(-c2cccs2)c1C#N	i	i	-0.28	i	-11	-6.9*
NC1=C([N+](=O)[O-])C(c2ccc(F)cc2)C2=C(CCCC2=O)O1 (configuration not stated)	i	i	-0.07	i	-9	i
Cc1ccc(C2(CCNCc3ccco3)CCOC(C(C)C)C2)cc1 (configuration not stated)	i	i	-4.3*	i	-8	i
COc1ccccc1OCc1ccc(C(=O)Nc2ccccc2F)cc1	i	i	-1.2	i	-3	i
O=C(COc1ccc(-c2ccccc2)cc1)N/N=C/c1cc(O)ccc1Br	11*	i	-0.65	i	-5	i
Cc1nn(C)c(C(=O)NC(=S)Nc2ccc([N+](=O)[O-])cc2)c1Cl	i	34*	-0.49	i	43*	i
Cc1ccccc1NC1=C/C(=N\S(=O)(=O)c2ccc(C(=O)O)cc2)c2ccccc2C1=O	i	i	2.1	i	6.1*	i
Clc1ccc(Cl)c(OCCCCNCc2ccccc2)c1	i	i	-12*	i	-16	i
CCOC(O)[C@H]1N[C@@H](c2ccc(Cl)cc2)[C@@H]([N+](=O)[O-])[C@@H]1c1ccccc1 (some centres not stated)	i	i	-1.5	i	-4	-7.1*
CC#CCN1c2ccccc2[C@]23C[C@@H](C(=O)OC)N(C(=O)c4ccc(Br)cc4)C2=NC(C(=O)OC)=C(C(=O)OC)[C@H]13	i	i	-0.21	·	-4	i
COc1ccc(-c2csc(NC(=O)C3CCCCN3S(=O)(=O)c3ccccc3)n2)cc1 (configuration not stated)	i	151*	-1.6	i	-8	i
C1CCN(CCCNC2C3CC4CC(C3)CC2C4)C1 (configuration not stated)	i	i	-11*	i	-9	i
CC1=CC(C)(C)N(C(=O)CNC2CCCCC2)c2cc(C)ccc21	i	i	-6*	i	-13	i
O=C(CN1CCN(c2ccccn2)CC1)N1c2ccccc2CCc2ccccc21	i	i	-0.55	i	-15	i
CCOC(=O)c1ccc(Oc2nc(N(C)C)nc(N(C)C)n2)cc1	i	i	-1.2	i	-1	i
O=C(NC(=S)NNC(=O)c1ccco1)c1ccc(Br)cc1	6*	i	-0.08	i	-9	i
O=S1(=O)CCN(Cc2ccccc2C(F)(F)F)CC1	i	i	0.51	i	-2	i
CCN(Cc1ccc(OC)c(F)c1)C(=O)CCl	i	i	0.17	i	-14	i
CCOC(=O)c1cnc2c(C)cccc2c1NCCc1ccc(OC)c(OC)c1	i	i	-7.6*	i	-13	i
O=C(NCCN1CCOCC1)c1cccc(S(=O)(=O)N2CCCCCC2)c1	i	i	-0.46	i	7.2*	i
Cc1csc2c(N3CCC(C(=O)O)CC3)ncnc12	i	i	1.5	i	-4	i
CC(=O)Oc1ccc(-c2cccc(C(=O)N(C)c3ccc(O)cc3)c2)cc1	i	i	-0.41	i	-12	i
CCOc1c(OC(C)=O)ccc(/C=C/c2ccc3cccc(OC(C)=O)c3n2)c1[N+](=O)[O-]	12*	i	-0.05	i	-13	i
CCc1c(C)sc(NC(=O)CN2CCN(C(=O)c3ccco3)CC2)c1C(=O)OC	i	22*	0.28	i	1	i
O=C(Nc1ccc2c(c1)OCO2)Nc1ccc2c(c1)OCO2	i	i	-1.1	i	-7	i

From PubChem
